The source of these data is ChEMBL document CHEMBL4808175 (J Med Chem, 2021).

For series [1] the following is noted: human, microsomes, 1 h, 1 µM.
The nature of series [2]: Observed clearance in C57BL/6N mouse at 150 mg/kg, po administered as single dose measured up to 8 hrs by LC-MS/MS analysis. It is filed as ADME, organism-based. Conditions: in vivo.
For series [3], the target named is cGMP-dependent 3',5'-cyclic phosphodiesterase (Homo sapiens, UniProt O00408). Nature of the series: Inhibition of recombinant full length GST-tagged PDE2A (unknown origin) expressed in baculovirus infected Sf9 insect cells using FAM-cAMP as substrate incubated for 1.5 hrs by IMAP-FP assay. Summed up: (§1)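 PDE enzymes incubated with compound or vehicle and 50 nM TAMRA-cGMP or FAM-cAMP substrate for 1.5 h at 30 °C. Activity read by IMAP fluorescence polarization. IC50 from 10 concentrations, at least two replicates each, fitted by four-parameter logistic. Dose–response repeated at least twice; mean of at least two experiments.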

A short description of series [4]: Toxicity in athymic nude-Foxn1nu mouse assessed as effect on kidney at 50 to 150 mg/kg, po bid for 28 days. The series is classed as organism-based. The settings on record: in vivo, 672 h, dose 50-150 mg/kg, time 28 day.
The species entered for series [5] is Homo sapiens. The series can be described thus: Selectivity ratio of IC50 for recombinant full length GST-tagged PDE6C (unknown origin) expressed in baculovirus infected Sf9 insect cells to IC50 for recombinant full length GST-tagged PDE5A1 (unknown origin) expressed in baculovirus infected Sf9 insect cells using TAMRA-cGMP as substrate incubated for 1.5 hrs by IMAP-FP assay using TAMRA-cGMP as substrate incubated for 1.5 hrs by IMAP-FP assay.

The nature of series [6]: Toxicity in athymic nude-Foxn1nu mouse assessed as effect on liver at 50 to 150 mg/kg, po bid for 28 days. It is filed as organism-based. Conditions: in vivo, 672 h, dose 50-150 mg/kg, time 28 day.
The nature of series [7]: Toxicity in athymic nude-Foxn1nu mouse assessed as effect on spleen at 50 to 150 mg/kg, po bid for 28 days. The series is classed as organism-based. Conditions: in vivo, 672 h, dose 50-150 mg/kg, time 28 day.
The target in series [8] is T1, cGMP-specific 3',5'-cyclic phosphodiesterase (Homo sapiens, UniProt O76074). The series can be described thus: Inhibition of recombinant full length GST-tagged PDE5A1 (unknown origin) expressed in baculovirus infected Sf9 insect cells using TAMRA-cGMP as substrate incubated for 1.5 hrs by IMAP-FP assay.
In series [9] the target is T2, cGMP-inhibited 3',5'-cyclic phosphodiesterase 3A (Homo sapiens, UniProt Q14432). The series can be described thus: Inhibition of recombinant GST-tagged PDE3A (669 to end residues) (unknown origin) expressed in baculovirus infected Sf9 insect cells using TAMRA-cGMP as substrate incubated for 1.5 hrs by IMAP-FP assay. Summed up:
as §1

In series [10] the target is High affinity 3',5'-cyclic-AMP phosphodiesterase 7A (Homo sapiens, UniProt Q13946). Nature of the series: Inhibition of recombinant GST-tagged PDE7A (122 to end residues) (unknown origin) expressed in baculovirus infected Sf9 insect cells using FAM-cAMP as substrate incubated for 1.5 hrs by IMAP-FP assay. Summed up:
as §1

Series [11] has as its target T1, cGMP-specific 3',5'-cyclic phosphodiesterase. The series can be described thus: Inhibition of PDE5A in HEK293 cells stably transfected with cGMP biosensor assessed as increase in SNP-induced intracellular cGMP level measured after 90 mins by luminescence assay. The series is classed as cell-based.
Series [12] can be described thus: Toxicity in athymic nude-Foxn1nu mouse assessed as body weight gain at 50 to 150 mg/kg, po bid for 28 days. The series is classed as organism-based. The settings on record: in vivo, 672 h, dose 50-150 mg/kg, time 28 day. Summed up:
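Female athymic nude-Foxn1nu mice, 8–9 weeks, 18–24 g, n=4 per group. Oral gavage at 50, 100 or 150 mg/kg twice daily, or vehicle, for 28 days. Formulation ethanol/water/Maalox (7:3:90, v/v/v). Toxicity signs monitored daily. Body weight recorded daily in week 1, then twice weekly, as percent change from starting weight.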

For series [13], the species on record is Homo sapiens. Nature of the series: Selectivity ratio of IC50 for recombinant GST-tagged full length PDE11A4 (unknown origin) expressed in baculovirus infected Sf9 insect cells to IC50 for recombinant full length GST-tagged PDE5A1 (unknown origin) expressed in baculovirus infected Sf9 insect cells using TAMRA-cGMP as substrate incubated for 1.5 hrs by IMAP-FP assay using TAMRA-cGMP as substrate incubated for 1.5 hrs by IMAP-FP assay.

In series [14] the target is T2, cGMP-inhibited 3',5'-cyclic phosphodiesterase 3A. The series can be described thus: Inhibition of recombinant GST-tagged PDE3A (669 to end residues) (unknown origin) expressed in baculovirus infected Sf9 insect cells using FAM-cAMP as substrate incubated for 1.5 hrs by IMAP-FP assay. Summed up:
as §1

Series [15] concerns the target Dual 3',5'-cyclic-AMP and -GMP phosphodiesterase 11A (Homo sapiens, UniProt Q9HCR9). Nature of the series: Inhibition of recombinant GST-tagged full length PDE11A4 (unknown origin) expressed in baculovirus infected Sf9 insect cells using FAM-cAMP as substrate incubated for 1.5 hrs by IMAP-FP assay. Summed up:
as §1

Each structure is given as a SMILES string. pEC50, pIC50: −log10 of the molar value.

T2 sequence (Q14432 whole entry): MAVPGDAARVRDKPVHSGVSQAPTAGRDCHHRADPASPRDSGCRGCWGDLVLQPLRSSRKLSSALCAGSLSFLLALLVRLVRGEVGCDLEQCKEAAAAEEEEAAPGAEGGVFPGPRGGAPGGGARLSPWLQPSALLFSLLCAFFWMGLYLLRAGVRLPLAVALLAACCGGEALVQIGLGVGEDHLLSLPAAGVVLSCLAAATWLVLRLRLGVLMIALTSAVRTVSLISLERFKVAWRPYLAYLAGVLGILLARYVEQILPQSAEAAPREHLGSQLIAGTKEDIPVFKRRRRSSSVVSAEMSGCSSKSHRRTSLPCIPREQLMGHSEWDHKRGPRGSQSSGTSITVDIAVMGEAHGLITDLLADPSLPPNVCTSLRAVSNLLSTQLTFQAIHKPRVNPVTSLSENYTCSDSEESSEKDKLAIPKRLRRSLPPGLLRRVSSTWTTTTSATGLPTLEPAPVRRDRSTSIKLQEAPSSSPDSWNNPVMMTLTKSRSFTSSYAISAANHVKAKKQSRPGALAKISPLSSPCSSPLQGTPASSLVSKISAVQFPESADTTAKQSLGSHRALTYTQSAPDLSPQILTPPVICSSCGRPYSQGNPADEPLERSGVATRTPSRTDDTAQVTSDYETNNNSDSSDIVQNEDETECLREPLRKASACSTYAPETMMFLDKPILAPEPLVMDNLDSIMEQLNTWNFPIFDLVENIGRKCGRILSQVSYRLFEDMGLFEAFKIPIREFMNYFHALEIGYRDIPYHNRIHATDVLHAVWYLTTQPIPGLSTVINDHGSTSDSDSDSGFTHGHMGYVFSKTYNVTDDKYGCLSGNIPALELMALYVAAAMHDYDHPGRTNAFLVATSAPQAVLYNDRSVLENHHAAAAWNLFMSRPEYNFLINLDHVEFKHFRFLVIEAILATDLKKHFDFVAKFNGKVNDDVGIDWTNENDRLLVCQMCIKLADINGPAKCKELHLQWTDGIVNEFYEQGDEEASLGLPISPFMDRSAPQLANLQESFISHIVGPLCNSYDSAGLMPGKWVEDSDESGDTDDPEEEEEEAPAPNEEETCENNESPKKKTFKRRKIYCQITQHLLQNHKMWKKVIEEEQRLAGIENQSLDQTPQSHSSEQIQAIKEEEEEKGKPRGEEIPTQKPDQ
Chain of cGMP-dependent 3',5'-cyclic phosphodiesterase (O00408 whole entry): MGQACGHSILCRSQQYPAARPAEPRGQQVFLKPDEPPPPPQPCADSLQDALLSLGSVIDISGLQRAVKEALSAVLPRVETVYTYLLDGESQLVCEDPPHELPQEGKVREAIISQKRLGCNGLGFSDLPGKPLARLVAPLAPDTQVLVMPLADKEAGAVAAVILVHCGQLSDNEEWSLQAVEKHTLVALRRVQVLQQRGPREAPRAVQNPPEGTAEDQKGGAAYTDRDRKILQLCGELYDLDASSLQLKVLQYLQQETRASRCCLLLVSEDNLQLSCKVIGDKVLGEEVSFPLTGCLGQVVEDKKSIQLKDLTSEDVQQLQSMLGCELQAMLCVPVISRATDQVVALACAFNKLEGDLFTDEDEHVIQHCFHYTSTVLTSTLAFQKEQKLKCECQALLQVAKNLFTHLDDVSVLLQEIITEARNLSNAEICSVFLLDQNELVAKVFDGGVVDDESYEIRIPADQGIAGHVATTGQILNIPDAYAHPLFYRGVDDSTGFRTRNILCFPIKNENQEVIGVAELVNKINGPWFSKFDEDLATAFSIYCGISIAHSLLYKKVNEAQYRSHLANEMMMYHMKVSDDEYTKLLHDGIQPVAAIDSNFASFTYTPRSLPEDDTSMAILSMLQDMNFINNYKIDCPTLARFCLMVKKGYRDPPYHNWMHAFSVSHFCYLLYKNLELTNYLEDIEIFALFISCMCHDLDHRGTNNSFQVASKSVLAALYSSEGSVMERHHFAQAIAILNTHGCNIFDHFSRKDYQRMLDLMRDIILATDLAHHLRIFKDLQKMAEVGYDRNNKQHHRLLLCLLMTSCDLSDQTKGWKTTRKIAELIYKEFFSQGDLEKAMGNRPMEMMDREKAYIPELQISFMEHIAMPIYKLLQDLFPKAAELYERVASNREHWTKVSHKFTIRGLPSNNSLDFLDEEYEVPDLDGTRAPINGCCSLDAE
Chain of Dual 3',5'-cyclic-AMP and -GMP phosphodiesterase 11A (Q9HCR9 whole entry): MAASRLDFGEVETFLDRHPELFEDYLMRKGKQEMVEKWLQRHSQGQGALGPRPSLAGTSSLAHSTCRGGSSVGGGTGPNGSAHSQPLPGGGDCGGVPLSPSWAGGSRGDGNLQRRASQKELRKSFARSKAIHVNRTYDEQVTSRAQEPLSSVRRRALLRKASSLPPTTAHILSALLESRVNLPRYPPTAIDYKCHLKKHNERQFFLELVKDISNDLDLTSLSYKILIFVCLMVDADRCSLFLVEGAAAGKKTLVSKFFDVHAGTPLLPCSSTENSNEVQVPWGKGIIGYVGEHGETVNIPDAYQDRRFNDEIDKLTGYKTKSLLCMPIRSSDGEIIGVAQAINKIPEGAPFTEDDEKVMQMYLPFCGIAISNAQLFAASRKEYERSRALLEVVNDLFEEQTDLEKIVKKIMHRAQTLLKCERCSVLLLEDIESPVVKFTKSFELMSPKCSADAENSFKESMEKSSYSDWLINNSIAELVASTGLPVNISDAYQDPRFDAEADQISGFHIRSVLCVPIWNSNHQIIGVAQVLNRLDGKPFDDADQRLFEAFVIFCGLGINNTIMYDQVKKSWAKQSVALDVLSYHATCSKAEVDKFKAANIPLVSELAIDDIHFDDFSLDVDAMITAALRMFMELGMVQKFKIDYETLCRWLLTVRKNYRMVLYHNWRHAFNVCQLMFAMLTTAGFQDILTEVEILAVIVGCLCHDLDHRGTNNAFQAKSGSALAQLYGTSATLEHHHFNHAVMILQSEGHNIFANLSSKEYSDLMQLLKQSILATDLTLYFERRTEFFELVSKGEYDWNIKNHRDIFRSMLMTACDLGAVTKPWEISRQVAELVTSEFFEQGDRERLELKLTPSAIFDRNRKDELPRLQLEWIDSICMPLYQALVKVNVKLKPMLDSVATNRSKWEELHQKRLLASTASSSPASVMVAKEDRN
Chain of High affinity 3',5'-cyclic-AMP phosphodiesterase 7A (Q13946 whole entry): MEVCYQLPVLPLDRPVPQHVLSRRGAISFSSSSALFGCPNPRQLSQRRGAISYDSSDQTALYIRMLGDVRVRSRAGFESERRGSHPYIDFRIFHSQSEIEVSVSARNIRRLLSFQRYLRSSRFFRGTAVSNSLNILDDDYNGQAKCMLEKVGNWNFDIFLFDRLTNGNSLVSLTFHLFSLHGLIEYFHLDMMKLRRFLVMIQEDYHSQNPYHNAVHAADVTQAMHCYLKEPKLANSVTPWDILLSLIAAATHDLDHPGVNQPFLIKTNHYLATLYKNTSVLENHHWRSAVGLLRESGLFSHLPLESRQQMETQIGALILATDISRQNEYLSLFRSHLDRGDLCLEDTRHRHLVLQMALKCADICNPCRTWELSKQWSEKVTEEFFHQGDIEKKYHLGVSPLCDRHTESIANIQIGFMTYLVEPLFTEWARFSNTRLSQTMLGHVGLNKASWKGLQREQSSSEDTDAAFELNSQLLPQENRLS

As usually defined, the CL/F is the apparent clearance, not corrected for the fraction that reaches the circulation. For orientation: pIC50 means −log10 of the IC50, conventionally taken in molar units. One may read the pEC50 as −log10 of the EC50, conventionally taken in molar units. In turn, `COc1c(F)cc(C2CC(C(C)(C)C)=NN2c2ccc(C(=O)N3CCN(C)CC3)cc2)cc1F` (stereo not given) gave a t1/2 in series [1] of 22 min. In [2], the CL/F is 3.09 mL/min. Moreover, the negative-log IC50 (pIC50) is less than 5.00 in series [3]; 9.00 in [8]; less than 5.00 in series [9]; less than 5.00 in series [10]; less than 5.00 in series [14]; less than 5.00 in series [15]. Besides, the Activity entry in series [4], in series [6], in [7] and in series [12] was “Non-Toxic” in each case. The Ratio IC50 in [5] and in [13] was greater than 10000 throughout. For the same molecule, the negative-log EC50 (pEC50) in series [11] was 5.17.
